Most compounds without a hit are left out; they make up all but 2.3% or so of the library.
Rpn11 inh = inhibitors of human proteasome Rpn11; O00487; human 26S proteasome, Ub4-pepOG fluorescence polarization; 20S core pre-blocked with epoxomicin; AID 588493; inhibition, % at 20 µM; actives 0.59% (n = 360,000);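 active = inhibition at 20 µM, scaled to each plate's controls, above about 33%, limit read from the data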
Myeloid diff 2 = promotes myeloid progenitor differentiation; ER-HoxA9 myeloid progenitors, lysozyme-GFP differentiation, flow cytometry; calls only at 10 µM; actives 1% (n = 360,000);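 active = normalized GFP-positive differentiation at or above the plate's own cutoff, the solvent-only control mean plus 3 SD; inconclusive = no clear call, values can overlap the other calls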;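 note: cells exposed to compound for four days before flow analysis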
TPT1 inh = inhibitors of Candida albicans tRNA 2'-phosphotransferase TPT1 | recombinant caTPT1, FP RNA substrate dephosphorylation | inhibition, % at 5 µM | actives 0.81% (n = 300,000);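 active = inhibition above the mean of all tested compounds plus 3 SD, set per screening campaign, cut at about 24% in these data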
HNF4A DNA FP = change in binding of human HNF4 alpha to DNA; activity change, % at 10 µM; AID 1224865; HNF4a-FITC DNA binding, fluorescence polarization, 1 h; actives 0.3% (n = 360,000); in the data active = activity change above about 30%, passing the limit was not always enough
Target sequence (P41235 whole entry, looked up): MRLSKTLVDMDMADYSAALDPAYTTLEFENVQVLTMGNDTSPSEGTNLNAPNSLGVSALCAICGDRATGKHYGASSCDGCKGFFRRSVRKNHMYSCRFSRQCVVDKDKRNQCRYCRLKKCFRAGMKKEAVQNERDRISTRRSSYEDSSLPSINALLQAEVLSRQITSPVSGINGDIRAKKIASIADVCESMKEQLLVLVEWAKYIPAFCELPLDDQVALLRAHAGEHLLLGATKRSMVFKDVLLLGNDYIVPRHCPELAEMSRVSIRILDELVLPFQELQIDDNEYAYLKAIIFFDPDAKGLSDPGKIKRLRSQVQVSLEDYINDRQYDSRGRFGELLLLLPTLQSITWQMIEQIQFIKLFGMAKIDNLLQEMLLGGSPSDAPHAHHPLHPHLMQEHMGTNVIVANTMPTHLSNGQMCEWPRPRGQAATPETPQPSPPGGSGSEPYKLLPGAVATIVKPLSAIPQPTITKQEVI
CSN inh = inhibitors of human CSN-mediated cullin deneddylation; Purified CSN, SCF-Nedd8-OG deneddylation, fluorescence polarization; inhibition, % at 12.5 µM; actives 0.38% (n = 360,000);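 active = pattern-corrected inhibition above about 35%, with an unprinted fluorescence ratio check between 0.5 and 1.5, limit read from the data, passing the limit was not always enough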
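Assay system: Purified human Csn5 enzyme expressed in HEK293T cells | Amount: Enzyme 0.24 nM | Measured by: Fluorescence polarization readout | Medium: Tris/NaCl/DTT buffer, pH 7.5 | Compound dosing: One concentration, 12.5 µM, 0.25% DMSO | Times: 90 min incubation of compound, enzyme and substrate at room temperature | Control set: no-enzyme wells high, enzyme-with-substrate wells low | Read-out: % inhibition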
Myeloid diff = compounds promoting myeloid differentiation; shares compounds with Myeloid diff 2; ER-HoxA9 myeloid progenitors, GFP/Mac1 double-positive flow; calls only; actives 2% (n = 2,300);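 active = share of green or green-and-red cells above 9 and 9% in run 1 or 4 and 3% in run 2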
GFP autofluor = compound fluorescence in myeloid differentiation counter-screen. shares compounds with Myeloid diff 2. ER-HoxA9 myeloid progenitors, no estrogen, GFP autofluorescence flow cytometry; vehicle wells 0%, positive control 100%. fluorescence response, % (test concentration not listed). actives 7.4% (n = 2,300). AID 651707;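 active = over 5% cells positive for green fluorescent reporter, or over 2% positive for both it and APC stain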
Large screens that a line does not name were inactive (follow-up assays come after a bar, where shown).

Fc1ccc(Br)cc1C1C=C(c2ccc(Br)cc2)Nc2ncnn21 (stereo not drawn)	none
COc1ccc(-c2csc(NC(=O)c3c(C)noc3C)n2)cc1OC	none (no result: TPT1 inh)
CCCCNC(=O)C(NC(=O)c1ccc(-c2ccccc2)cc1)C(=O)c1ccccc1 (stereo not drawn)	none (no result: Rpn11 inh, TPT1 inh)
COC(=O)[C@]1(C)N[C@H](c2ccc(SC3CCCCC3)c(OC)c2)[C@@H]2C(=O)N(C)C(=O)[C@@H]21	none
CC/C(=C1/C(=O)CC(C)(C)C(C(=O)OC)C1=O)N1CCCC1 (stereo not drawn)	none | Myeloid diff inactive | GFP autofluor inactive
Cc1cc(Nc2cccc([N+](=O)[O-])c2)c2cccc(C)c2n1	none
Cc1ccc(CC(=O)Nc2ccc(S(=O)(=O)Nc3nccc(C)n3)cc2)cc1	none | Myeloid diff inactive | GFP autofluor inactive
CCCCCN(C(=O)NC(=O)Nn1cnnc1)S(C)(=O)=O	Myeloid diff 2 active | Myeloid diff inactive | GFP autofluor inactive
O=C(CCSc1ccccc1)N1CCN(c2ccccc2)CC1	none
CCOP(=O)(OCC)C(NC(=O)Nc1ccc(Cl)c(Cl)c1)C(N)=O (stereo not drawn)	none | Myeloid diff inactive | GFP autofluor inactive
O=C(NCCc1ccccc1)C1CCCN1C(=O)Nc1ccc(F)cc1 (stereo not drawn)	Myeloid diff 2 active | Myeloid diff inactive | GFP autofluor inactive
O=C(CC[C@H]1O[C@@H](n2ccc(=O)[nH]c2=O)[C@H](O)[C@@H]1O)NCCCc1ccccc1	none (no result: TPT1 inh)
O=C(NC1CCCc2ccccc21)c1cccc(F)c1 (stereo not drawn)	none (no result: TPT1 inh)
COC(=O)c1ccc(NC(=O)c2cc(-c3ccccn3)nc3ccccc23)cc1	Myeloid diff 2 active | Myeloid diff inactive | GFP autofluor inactive
Cc1cc2oc3ccc(NCCCN4CCOCC4)cc3c(=O)c2cc1C	none
N#CC1=C(S)N(c2ccccc2)C(c2ccc(-c3cc(Cl)ccc3Cl)o2)NC1=O (stereo not drawn)	none | Myeloid diff inactive | GFP autofluor inactive
Cc1cccc(C(=O)N[C@H](C(=O)Nc2cccc(S(=O)(=O)N3CCCC3)c2)C(C)C)c1	none | Myeloid diff inactive | GFP autofluor inactive
O=S(=O)(c1ccccc1)c1cnc(-c2cccnc2)nc1-c1ccccc1	none
CCN(C)C1CN(Cc2cn(Cc3cccc(C(F)(F)F)c3)nn2)S(=O)(=O)C1 (stereo not drawn)	none (no result: Rpn11 inh, TPT1 inh)
Cn1c(=N)n(CC(=O)C(C)(C)C)c2ccccc21	none | Myeloid diff inactive | GFP autofluor inactive
COc1ccc(OC)c(N(CC(=O)O)S(=O)(=O)c2ccc(OC)c(OC)c2)c1	Myeloid diff 2 active | Myeloid diff inactive | GFP autofluor inactive
O=C(Nc1ncccc1O)c1ccc(S(=O)(=O)Nc2ccccc2)cc1	Myeloid diff 2 active | Myeloid diff inactive | GFP autofluor inactive
CC[N+]1(CC)CC2=Cc3c(ccc4ccccc34)CC2C1 (stereo not drawn)	Myeloid diff 2 active | Myeloid diff inactive | GFP autofluor inactive
Nc1cc(Nc2ccccc2)ccn1	Myeloid diff 2 active (no result: TPT1 inh) | Myeloid diff inactive | GFP autofluor inactive
Cc1c(Cl)ccc2c(C(=O)NCCN3CCCCC3)cc(-c3ccccn3)nc12	none
O=C(CSc1nnnn1-c1ccc(F)cc1)Nc1ccc(N2CCOCC2)c(Cl)c1	Myeloid diff 2 active | Myeloid diff inactive | GFP autofluor inactive
C=CC[n+]1cccc(-c2cc3ccc(C)cc3[nH]2)c1	none (no result: TPT1 inh) | Myeloid diff inactive | GFP autofluor inactive
NC(=O)NNC1=Nc2cccc3cccc1c23	none | Myeloid diff inactive | GFP autofluor inactive
COC(=O)[C@@]12C[C@@H](CC(=O)NCc3ccc(C)o3)C(=O)N(Cc3cccc4ccccc34)C1=CCC(C)(C)C2	none (no result: Rpn11 inh, TPT1 inh)
Cc1cc(Nc2ccccc2)c2c([N+](=O)[O-])ccc(C)c2n1	none | Myeloid diff inactive | GFP autofluor inactive
Cc1ccc2c(c1)CCCN2CC(=O)N(C)c1c(N)n(Cc2ccccc2)c(=O)[nH]c1=O	none (no result: TPT1 inh) | Myeloid diff inactive | GFP autofluor inactive
Cc1ccc(S(=O)(=O)N2CCN(c3nc(-c4cccs4)nc4ccccc34)CC2)cc1	none (no result: TPT1 inh)
CCOC(=O)C1CCN(C(=O)COc2ccc(Cl)cc2Cl)CC1	none | Myeloid diff inactive | GFP autofluor inactive
CCC(Oc1nc2ccccc2nc1-c1ccccc1NC(C)=O)C(=O)c1ccccc1 (stereo not drawn)	Myeloid diff 2 active | Myeloid diff inactive | GFP autofluor inactive
O=c1cc(-c2ccccc2)nc2cc(-c3ccco3)[nH]n12	none
COc1cc(/C=N\Nc2ccc([N+](=O)[O-])cc2)ccc1OCC(=O)Nc1ccc(C)c(C)c1	none (not shown: Rpn11 inh, TPT1 inh) | Myeloid diff inactive | GFP autofluor inactive
CCCC(=O)NC(=S)Nc1ccc(N2CCOCC2)c(Cl)c1	none | Myeloid diff inactive | GFP autofluor inactive
COc1ccc(S(=O)(=O)N[C@@H](Cc2ccc(Cl)cc2)C(=O)N2CC[C@@]3(O)CCCC[C@H]3C2)cc1	none | Myeloid diff inactive | GFP autofluor inactive
Cc1ccc(F)c(NC=C2C(=O)OC(C)(C)OC2=O)c1	none | Myeloid diff inactive | GFP autofluor inactive
Cc1cccc(-n2ncc3c(NCc4ccco4)ncnc32)c1	Myeloid diff 2 active | Myeloid diff inactive | GFP autofluor inactive
CN1C2CCC1/C(=C\c1ccccc1F)C(=O)/C2=C/c1ccccc1F	none | Myeloid diff inactive | GFP autofluor inactive
CCCCN1C(=O)c2ccc(C(=O)NC3(C)CCS(=O)(=O)C3)cc2C1=O (stereo not drawn)	Myeloid diff 2 active (no result: TPT1 inh) | Myeloid diff inactive | GFP autofluor inactive
C=CCn1c(NS(=O)(=O)c2ccccc2)c(S(=O)(=O)c2ccc(C)cc2)c2nc3ccccc3nc21	none
CCOC(=O)[C@]12CCC=C1N(Cc1ccc(Cl)cc1Cl)C(=O)[C@H](CC(=O)N1CCC(c3ccccc3)CC1)C2	none (no result: Rpn11 inh, TPT1 inh)
CCS(=O)(=O)c1ccc2c(c1)N(S(=O)(=O)c1ccc(Cl)cc1)CC(C(=O)O)O2 (stereo not drawn)	none
COc1ccc(Br)c(-c2nc(CS(=O)(=O)c3ccc(F)cc3)no2)c1	none | Myeloid diff inactive | GFP autofluor inactive
Cc1cc(=O)oc2cc(OCC(=O)c3ccccc3)ccc12	none
O=C(O)C1CCCC2CN3CCc4c([nH]c5ccccc45)C3C(O)C21 (stereo not drawn)	none | Myeloid diff inactive | GFP autofluor inactive
COc1ccc(OC)c(CCNC(=O)Cn2ccc3cc(S(=O)(=O)N4CCCC4)ccc32)c1	none
CCCCNC(=O)CCC(=O)Nc1ccc2nc(N3CCC(C)CC3)cc(C)c2c1	none | Myeloid diff inactive | GFP autofluor inactive
COc1cc(NC(=O)c2ccc(-c3ccc(F)c(F)c3)c3ccoc23)cc(OC)c1OC	none (no result: TPT1 inh)

Source: PubChem (several laboratories)
